Apaf1 activ: human Apaf-1 activation; activity change, negative = activation, % at 20 µM; Apaf-1 apoptosome caspase-3 activation, DEVD-Rh110 fluorescence; active compounds read low; actives 0.31% (n = 330,000);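 active = activity change at or below -40% at 20 µM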
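Material: reconstituted apoptosome of Apaf-1, cytochrome c, caspase-9, procaspase-3; times: 30 min preincubation, 50 min reaction, room temperature; measured by: fluorescence, 540 nm emission, 480 nm excitation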
Rh110 act interf: counter-screen for Apaf-1 activators: fluorescence interference; 980 tested, under 10 active; AID 504616; Rh110 fluorescence interference, quenched caspase reaction, Ex480/Em540; shares compounds with Apaf1 activ; fluorescence interference (activity change), % at 20 µM, hits read low;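 active = mean activity change at or below -40% when tested at 20 µM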
Apaf-1 act conf: Apaf-1 (human) activation, single-dose confirmed; shares compounds with Apaf1 activ; reconstituted apoptosome caspase-3 activity, DEVD-Rh110 fluorescence; active compounds read low; activity change, negative = activation, % at 20 µM; actives 5% (n = 980);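 active = mean activity change at or below -40%, meaning activation of 40% or more, at 20 µM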
Apaf1 act interf: counter-screen for Apaf-1 activators: fluorescence interference, dose response. AID 588592. 55 tested, under 10 active. fluorescence interference counterscreen, Apaf-1 activator assay. EC50, µM. shares compounds with Apaf1 activ; call rule not given here
* marks the source's active call; other numbers are inactive results; · = no result shown. These entries were drawn from the full list.

SMILES	Apaf1 activ	Rh110 act interf	Apaf-1 act conf	others
CCCC[n+]1ccn(C2=C([O-])c3ccccc3C(=O)/C2=N\S(=O)(=O)c2ccc(Br)cc2)c1	59	·	·
O=C(C[C@H]1C[C@H](C(=O)N2CCOCC2)[C@@]2(CCC3CCCC3)c3[nH]c4cc(-c5ccco5)ccc4c3CCN2C1=O)NCCCn1ccnc1	62	·	·
CC(=O)N(C)c1ccc(N=Cc2cc3c(cc2[N+](=O)[O-])OCO3)cc1	65	·	·
COc1ccc(/C=C2/Sc3ccc(C(=O)NCCN4CCCCCC4)cc3NC2=O)cc1	49	·	·
CCCN(CC(=O)Nc1ccccc1C)C(=O)C1CC(=O)N(c2ccccc2C(C)CC)C1 (stereo unspecified)	48	·	·
CC(C)(C)NS(=O)(=O)c1ccc(CCC(=O)O)cc1	-99*	·	·
COC(=O)c1[nH]c(=O)c2ccccc2c1O	91	·	·
Cc1cc(C)nc(NC(=O)CSc2nc3ccccc3o2)n1	-71*	0	13
CCN(CC)C(=O)[C@H]1C[C@H](CC(=O)NCc2cccc(C(F)(F)F)c2)C(=O)N2CCc3c([nH]c4ccc(Cl)cc34)[C@]12C	46	·	·
CN(C)CCCNC(=O)C[C@H]1C[C@H](C(=O)N2CCCCC2)[C@@]2(CCc3ccccc3)c3[nH]c4cc(-c5ccco5)ccc4c3CCN2C1=O	72	·	·
CCCCCCc1cc2cc(-c3nnc(-c4ccccc4O)o3)c(=O)oc2cc1O	-140*	10	-43*	Apaf1 act interf=>100
CCC(=O)Nc1ccccc1C(=O)N1CCCC1	-44*	-8	5
O=C(Nc1ccccc1O)c1ccc2c(c1)C(=O)N(Cc1ccco1)C2=O	-93*	-9	5
CC(=O)N(/N=C1\Sc2ccccc2C1=O)c1ccc(C)cc1C	43	·	·
COc1cc2c(C#N)c(N3CCc4ccccc4C3)nc(N)c2c(N)n1	94	·	·
Cn1c(=O)n(C)c2cc(/C=N/NC(=O)c3cc4cc(Br)ccc4o3)ccc21	43	·	·
CN1N=C(C(C)(C)C)CC1=O	41	·	·
CCCCCc1ccc(OCCCC[n+]2cccc(C)c2)c(CCCCC)c1	61	·	·
COc1ccc(C(=O)NCCCNC(=O)c2cc3ccccc3[nH]2)cc1OC	-162*	5	10
COC(=O)C1=C(N)OC2=C(C(=O)CC(C)(C)C2)C1c1cccnc1 (stereo unspecified)	-308*	6	12
COc1ccc(NC(=O)CN(C)C(=O)C2CSC3(C)CCC(=O)N23)cc1 (stereo unspecified)	43	·	·
CCCCCCCCCCOC(=O)Cn1c(COc2ccccc2C)[n+](C)c2ccccc21	81	·	·
COCCN1C(=S)N[C@@H](c2cccc(F)c2)C(C(=O)OC)=C1C	57	·	·
CCCCC(CC)COC(=O)C(C#N)=C(c1ccccc1)c1ccccc1 (stereo unspecified)	-232*	1	3
CCOc1ccc(NC(=O)CN(C)C(=O)c2ccccc2OCc2c(C)noc2C)cc1OCC	57	·	·
SMILES	Apaf1 activ	Rh110 act interf	Apaf-1 act conf	others
CCOC(=O)c1cnc(-n2nc(C)cc2C)nc1NC1CCCCC1	42	·	·
COc1cccc(-c2sc3ccccc3c2-c2ccc(OCCN3CCCCC3)cc2)c1	64	·	·
O=C(Cc1cccc(C(F)(F)F)c1)OCC(=O)N1CCN(S(=O)(=O)c2ccc(Cl)cc2)CC1	51	·	·
CCN1CCN(CCCNC(=O)c2ccc(/C=C3/Oc4ccccc4N(Cc4cccc(C)c4)C3=O)cc2)CC1	47	·	·
CCOc1ccccc1NC(=O)CCS(=O)(=O)c1ccc(Br)cc1	-220*	12	-128*	Apaf1 act interf=>100
O=C(COC(=O)c1cc(Cl)ccc1Cl)NCCN1C(=O)CSC1=O	43	·	·
CC1=CC(=Nc2c(C)n(C)n(-c3ccccc3)c2=O)C=CC1=O	43	·	·
Nc1ccc2nn(-c3cccc4ccccc34)nc2c1	96	·	·
Cc1ccc(-c2nnc(CSc3nnc(COc4cccc5ccccc45)n3-c3ccccc3)o2)cc1	44	·	·
CCOC(=O)N1CCN(S(=O)(=O)c2ccc(C(=O)N(CCCN(C)C)c3nc4ccc(CC)cc4s3)cc2)CC1	55	·	·
O=C(O)CCCN1C(=O)/C(=C\c2ccc(-c3nc4ccccc4s3)o2)SC1=S	-81*	16	-120*	Apaf1 act interf=>100
CCOc1c(O)ccc(/C=C2\SC(=S)NC2=O)c1[N+](=O)[O-]	56	·	·
CCS(=O)(=O)NCCc1csc(C)n1	-484*	8	12
CN(CC(=O)Nc1ccccc1N1CCOCC1)CC(=O)Nc1ccc(F)c(F)c1F	-72*	8	12
O=C(Nc1ccc(-c2cccc(F)c2)cc1)C1CCCN(Cc2ccccn2)C1 (stereo unspecified)	40	·	·
CCN1CCN(c2ccc(S(=O)(=O)N3CCCCC3)cc2NC(=O)/C=C/c2cc(OC)ccc2OC)CC1	46	·	·
O=C1CC(N2CCOCC2)=NN1c1ccc([N+](=O)[O-])cc1	94	·	·
CC(=O)[C@@H]1[C@@H]2C(=O)N(C3CCCCC3)C(=O)[C@@H]2C2c3ccccc3C=CN21 (stereo partly specified)	84	·	·
COC(CNC(=S)Nc1ccc([N+](=O)[O-])cc1)OC	-58*	8	3
CN(C)CCNC(=O)C(=O)NCC1OCCN1S(=O)(=O)c1cc(F)ccc1F (stereo unspecified)	47	·	·
CN(C)c1cc(N/N=C/c2ccccc2C(F)(F)F)nc(N(C)C)n1	56	·	·
COCc1cc(=O)oc2cc(NC(=O)c3ccc(C(C)(C)C)cc3)ccc12	-64*	0	7
Cc1ccc(S(=O)(=O)/N=C2\C=C(Nc3cccc(C(=O)O)c3)C(=O)c3ccccc32)c(C)c1	90	·	·	Apaf1 act interf=>100
CCSc1nsc(NC(=O)Nc2ccc(F)cc2F)n1	-95*	6	16
CCOC(=O)c1c(CSC(=N)N)n(-c2ccc(C)cc2)c2cc(Br)c(OC(C)=O)cc12	46	·	·
SMILES	Apaf1 activ	Rh110 act interf	Apaf-1 act conf	others
CCO/C=C1/C(=O)N(Cc2ccccc2)C(=O)c2ccccc21	62	·	·
COc1ccc(CNc2ccc3cn[nH]c3c2)c(OC)c1OC	46	·	·
COc1ccc(CC(=O)N(Cc2ccccc2)c2ccc(C)cc2)cc1S(=O)(=O)N1CCOCC1	43	·	·
CC(Cc1c[nH]c2ccccc12)C(=O)O (stereo unspecified)	-351*	8	-120*	Apaf1 act interf=>100
CCN1CCN(c2ccc(S(=O)(=O)N3CCOCC3)cc2NC(=O)CC(C)C)CC1	50	·	·
C=CCN1C(=O)C2(OCCCO2)c2ccccc21	-42*	8	15
Cc1cc(NC(=O)CCCn2nc([N+](=O)[O-])c(Br)c2C)no1	40	·	·
OCC1(Cc2ccccc2)CCN(Cc2ccc(-c3ccco3)cc2)CC1	-82*	-1	5
COc1ccc(CN(C)C(=O)c2cc(S(=O)(=O)NCc3ccccc3)ccc2C)c(OC)c1	61	·	·
CCOc1ccc(/C=N/OCC(=O)Nc2cc(S(=O)(=O)N3CCOCC3)ccc2OC)cc1	-55*	-2	14
NS(=O)(=O)c1ccc(Cc2ncc(C(F)(F)F)cc2Cl)s1	-40*	1	8
Cc1ccc(S(=O)(=O)/N=C2\C=C(Nc3cccc(C(=O)O)c3)C(=O)c3ccccc32)cc1	94	·	·
Cc1cc(-c2nnc(CCC(=O)NC(C)(C)C34CC5CC(CC(C5)C3)C4)o2)no1	-55*	8	5
